In data set [1] the target is T1, Bile acid receptor (Homo sapiens) (UniProt Q96RI1).
T1 sequence (whole entry): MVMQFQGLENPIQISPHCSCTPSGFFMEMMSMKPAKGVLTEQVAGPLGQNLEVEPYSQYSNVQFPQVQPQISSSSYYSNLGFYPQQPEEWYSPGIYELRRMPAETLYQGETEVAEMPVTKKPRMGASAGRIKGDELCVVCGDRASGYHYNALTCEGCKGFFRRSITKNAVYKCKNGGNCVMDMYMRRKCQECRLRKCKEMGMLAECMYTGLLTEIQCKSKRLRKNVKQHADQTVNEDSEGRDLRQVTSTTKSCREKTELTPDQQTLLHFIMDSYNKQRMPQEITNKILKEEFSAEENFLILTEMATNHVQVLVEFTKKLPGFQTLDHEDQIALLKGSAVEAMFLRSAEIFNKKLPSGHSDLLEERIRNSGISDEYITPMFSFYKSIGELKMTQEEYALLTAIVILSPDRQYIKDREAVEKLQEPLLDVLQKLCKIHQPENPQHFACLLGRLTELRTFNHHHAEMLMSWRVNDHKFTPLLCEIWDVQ
As to the kind of experiment: Inhibition of GW4064-induced transactivation of FXR (unknown origin) expressed in HEK293T cells at 40 uM after 16 hrs by beta-lactamase reporter gene assay relative to control. As to conditions: HEK-293T. In kind it is cell-based. On the technique in general: Reporter assays use an easily measured gene product as a stand-in for the process of interest.

Data set [2] in a line: Cytotoxicity against HEK293T cells expressing FXR and beta-lactamase genes assessed as inhibition of cell viability at 40 uM after 16 hrs by CellTiter-Glo luminescent assay relative to control. It is filed as cell-based, HEK-293T. As to conditions: human, read-out: INH. The essentials: (§1)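 Viability run alongside the agonist assay in the same GeneBLAzer FXR HEK 293T cells: 20,000 cells/well in phenol red-free DMEM with 2% charcoal/dextran-treated FBS, 0.5% DMSO, 16 h at 37°C. Cooled 20 min, then CellTiter-Glo added for 20 min in dark; luminescence read.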

In data set [3] the target is T1, Bile acid receptor (Homo sapiens). As to the kind of experiment: Antagonist activity at human GST-tagged FXR at […] nM after 20 mins by TR-FRET assay relative to control. (In TR-FRET formats the signal depends on donor and acceptor labels being close together.)
Data set [4] shares this target. As to the kind of experiment: Agonist activity at human FXR.
Data set [5] has the same target. As to the kind of experiment: Antagonist activity at human GST-tagged FXR at 164 nM after 20 mins by TR-FRET assay relative to control.
Data set [6] in a line: Cytotoxicity against HEK293T cells expressing FXR and beta-lactamase genes assessed as inhibition of cell viability at 13.3 uM after 16 hrs by CellTiter-Glo luminescent assay relative to control. The conditions noted are these: human, read-out: INH. In kind it is cell-based, HEK-293T. The procedure, abridged:
as §1

The target of data set [7] is T1, Bile acid receptor (Homo sapiens). As to the kind of experiment: Agonist activity at FXR (unknown origin) expressed in HEK293T cells after 16 hrs by beta-lactamase reporter gene assay relative to control. It is filed as cell-based. The conditions noted are these: HEK-293T.
Data set [8] has the same target. Put plainly: Ratio of E16 IC50 to compound IC50 for human GST-tagged FXR after 20 mins by TR-FRET assay.
The target is the same in data set [9]. Put plainly: Inhibition of GW4064-induced transactivation of FXR (unknown origin) expressed in HEK293T cells at 20 uM after 16 hrs by beta-lactamase reporter gene assay relative to control. It is filed as cell-based. As to conditions: HEK-293T.
For data set [10] the target is unchanged. Put plainly: Antagonist activity at human GST-tagged FXR at 40 uM after 20 mins by TR-FRET assay relative to control.
For data set [11] the target is unchanged. As to the kind of experiment: Inhibition of GW4064-induced transactivation of FXR (unknown origin) expressed in HEK293T cells at 1 uM after 16 hrs by beta-lactamase reporter gene assay relative to control. The conditions noted are these: HEK-293T. It is filed as cell-based.
Data set [12] shares this target. Put plainly: Ratio of E16 IC50 to compound IC50 for transactivation of FXR (unknown origin) expressed in HEK293T cells after 16 hrs by beta-lactamase reporter gene assay. It is filed as cell-based. As to conditions: HEK-293T.
Data set [13] concerns the target T2, Bile acid receptor (Homo sapiens, UniProt Q96RI1).
T2 sequence (Q96RI1 whole entry): T1 sequence (whole entry)
Put plainly: Antagonist activity at human GST-tagged FXR after 20 mins by TR-FRET assay.

Data set [14] has as its target T2, Bile acid receptor. Put plainly: Inhibition of GW4064-induced transactivation of FXR (unknown origin) expressed in HEK293T cells after 16 hrs by beta-lactamase reporter gene assay. In kind it is cell-based, HEK-293T.
For data set [15], the target named is T1, Bile acid receptor (Homo sapiens). As to conditions: 4.44 uM.
For data set [16] the target is unchanged. Put plainly: Antagonist activity at human GST-tagged FXR at 1.5 uM after 20 mins by TR-FRET assay relative to control.
The nature of data set [17]: Cytotoxicity against HEK293T cells expressing FXR and beta-lactamase genes assessed as inhibition of cell viability at 4.4 uM after 16 hrs by CellTiter-Glo luminescent assay relative to control. In kind it is cell-based, HEK-293T. As to conditions: human, read-out: INH. The procedure, abridged:
as §1

Data set [18] addresses T1, Bile acid receptor (Homo sapiens). Put plainly: Antagonist activity at human GST-tagged FXR at 13.3 uM after 20 mins by TR-FRET assay relative to control.
Data set [19] shares this target. Put plainly: Antagonist activity at human GST-tagged FXR at 4.4 uM after 20 mins by TR-FRET assay relative to control.
The target is the same in data set [20]. Put plainly: Antagonist activity at human GST-tagged FXR at 1.48 uM after 20 mins by TR-FRET assay relative to control.

pIC50: −log10 of the molar value. Activity calls are given as the source filed them. The rule behind the calls is not given here. Bounds are passed on as bounds.

By inhibition is commonly meant the change of the read-out against control, counted positive when it falls. Regarding `O=C(Nc1cccc(S(=O)(=O)N2CCOCC2)c1)c1cn(-c2ccccc2)nc1-c1ccc(Cl)cc1`, the figures for the inhibition in data set [1] and in data set [3] were 38.8% and 36.9%, respectively. The cytotoxicity at 16 h, 40 µM in [2] was less than 5%. The result in [4] was inactive.

For the molecule `Cc1ccc(-c2nn(-c3nc4ccccc4s3)cc2C(=O)Nc2ccc(C)c(S(=O)(=O)N3CCOCC3)c2)cc1`, the figures for the inhibition in data set [1] and in data set [5] were 79.1% and 102%, respectively. For the same molecule, in data set [6], the cytotoxicity at 16 h, 13.3 µM stood at 11.5%. The outcome in data set [7] was inactive. Moreover, the Ratio IC50 in [8] is 3.

As for `COc1cccc(Cn2cc(C(=O)N(C)c3ccc(C)c(S(=O)(=O)N4CCOCC4)c3)c(C(C)C)n2)c1`, the inhibition in [9] is 2.4%; in [10], 80.3%. For the same molecule, in data set [2], the cytotoxicity at 16 h, 40 µM is 13.5%. Further, the result in [7] was inactive. Also, the inhibition entry in [11] was “inactive”.

For the molecule `O=C(Nc1ccc(S(=O)(=O)N2CCOCC2)cc1)c1cn(-c2ccccc2)nc1-c1ccc(Cl)cc1`, the inhibition in [1] turned out to be 20.6%; in data set [3] it was 17.8%. The cytotoxicity at 16 h, 40 µM in data set [2] is less than 5%. The outcome in data set [4] was inactive.

Regarding `COc1cccc(Cn2cc(C(=O)Nc3ccc(C)c(S(=O)(=O)N4CCOCC4)c3)c(-c3ccc(C)cc3)n2)c1`, the results for the inhibition in [1] and in [5] were 98.9% and 130%, respectively. For the same molecule, the cytotoxicity at 16 h, 40 µM in data set [2] is less than 5%. Moreover, the result in data set [7] was inactive. Further, the Ratio IC50 stood at 5.26 in [8] and 4.59 in data set [12].

Broadly, the pIC50 is −log10 of the IC50, conventionally taken in molar units. High values mean a low IC50, low ones a high IC50. For `O=C(Nc1cccc(S(=O)(=O)N2CCOCC2)c1)c1cn(-c2ccccc2)nc1-c1cccnc1`, the pIC50 is 5.89 in data set [13] and 4.97 in [14]. For the same molecule, the inhibition in data set [1] amounted to 82.3%; in [15] it was 90.4%. Further, the cytotoxicity at 16 h, 40 µM in [2] was less than 5%. Besides, the outcome in [4] was inactive.

Regarding `Cc1ccc(-c2nn(CC3CC3)cc2C(=O)Nc2ccc(C)c(S(=O)(=O)N3CCOCC3)c2)cc1`, the inhibition was 100% in [1] and 105% in [16]. The cytotoxicity at 16 h, 40 µM in data set [2] was less than 5%. In data set [7], the result was inactive.

As to `Cc1ccc(-c2nn(Cc3ccc4ccccc4c3)cc2C(=O)Nc2ccc(C)c(S(=O)(=O)N3CCOCC3)c2)cc1`, the results for the inhibition in data set [1] and in [5] were 84.4% and 97.8%, respectively. In addition, the cytotoxicity at 16 h, 4.4 µM in [17] was 7.9%. Further, in [7], the outcome was inactive.

Take `COc1ccc(-c2nn(-c3ccccc3)cc2C(=O)Nc2cc(S(=O)(=O)N3CCOCC3)ccc2N2CCOCC2)cc1`: the inhibition stood at 27% in data set [1] and 11.6% in data set [3]. In [2], the cytotoxicity at 16 h, 40 µM is less than 5%. The result in [4] was inactive.

Turning to `COc1cccc(-c2nn(C(C)C)cc2C(=O)Nc2ccc(C)c(S(=O)(=O)N3CCOCC3)c2)c1`, the inhibition came to 97.8% in data set [1] and 150% in data set [18]. The cytotoxicity at 16 h, 4.4 µM in data set [17] was determined as 10.8%. Also, in data set [7], the outcome was inactive.

As to `CCCCn1cc(C(=O)Nc2ccc(C)c(S(=O)(=O)N3CCOCC3)c2)c(-c2ccc(C)cc2)n1`, the inhibition in [9] turned out to be 97.9%; in data set [16], 130%. The cytotoxicity at 16 h, 4.4 µM in [17] amounted to 10.3%. Further, the outcome in data set [7] was inactive.

With `Cc1ccc(-c2nn(C(C)C)cc2C(=O)Nc2ccc(C)c(S(=O)(=O)N3CCOCC3)c2)cc1`, the results for the inhibition in [1] and in data set [19] were 99.1% and 131%, respectively. In data set [2], the cytotoxicity at 16 h, 40 µM was less than 5%. In data set [7], the result was inactive.

In the case of `COc1cccc(Cn2cc(CNc3ccc(C)c(S(=O)(=O)N4CCOCC4)c3)c(C(C)C)n2)c1`, the inhibition came out at 64.8% in data set [1] and 72.5% in data set [19]. The cytotoxicity at 16 h, 40 µM in [2] is 13.9%. Moreover, the result in data set [7] was inactive. The inhibition result in data set [11] was “inactive”.

As to `COc1cccc(Cn2cc(CNc3ccc(C)c(S(=O)(=O)N4CCOCC4)c3)c(-c3cccc(OC)c3)n2)c1`, the figures for the inhibition in data set [1] and in data set [20] were 3.1% and 39.8%, respectively. Also, the cytotoxicity at 16 h, 40 µM in data set [2] was less than 5%. Further, in data set [7], the result was inactive. Besides, the inhibition entry in data set [11] is “inactive”.

`CCN(CC)S(=O)(=O)c1cc(NC(=O)c2cnn(-c3cccnc3)c2)ccc1C`: the inhibition was found to be 24% in data set [1] and 23% in data set [20]. Also, in [2], the cytotoxicity at 16 h, 40 µM came to 10.3%. Besides, in data set [4], the result was inactive.

Values taken from ChEMBL document CHEMBL3259745, “Identification of trisubstituted-pyrazol carboxamide analogs as novel and potent antagonists of farnesoid X receptor” (Bioorg Med Chem, 2014).
